Measured values as given in article PMC3546147 (Bioorganic & medicinal chemistry, 2012).

Columns and labels:
A549 = conditions: read-out: GI50, A549, prior hit; cited from earlier work
KB [1] = conditions: prior hit; cited from earlier work
DU145 = conditions: read-out: GI50, DU145, prior hit; cited from earlier work
KB [2] = test: Antiproliferative SRB assay, KB; assay type: cell-based, human; conditions: positive control
Method in brief: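 Human nasopharyngeal epidermoid carcinoma KB cells, tested in a panel with A-549, P-gp-expressing KBVIN and DU145 lines. Cytotoxicity was read by the sulforhodamine B (SRB) method, with a reference compound run alongside. GI50 is the molar drug concentration causing 50% tumor cell growth inhibition.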

| SMILES | GI50 (A549) [µM] | GI50, KB (KB [1]) [µM] | GI50 (DU145) [µM] | GI50 ± SD, KB (KB [2]) [nM] | GI50 ± SD, KB (KB [2]; listed as paclitaxel) [nM] |
| --- | --- | --- | --- | --- | --- |
| COc1ccc(Nc2nc(Cl)ccc2[N+](=O)[O-])cc1 [1a, 6-chloro-N-(4-methoxyphenyl)-3-nitropyridin-2-amine] | 13.5 | 7.19 | 3.83 | – | – |
| CC(=O)O[C@H]1C(=O)[C@@]2(C)[C@H]([C@H](OC(=O)c3ccccc3)[C@]3(O)C[C@H](OC(=O)[C@H](O)[C@@H](NC(=O)c4ccccc4)c4ccccc4)C(C)=C1C3(C)C)[C@]1(OC(C)=O)CO[C@@H]1C[C@@H]2O [Paclitaxel] | – | – | – | 7.77 ± 0.84 | 8 |
